Test results published in publication PMC11382098 (RSC Advances, 2024).

Assays:
[1] = test system: human non-small-cell lung cancer cells (A549); assay: In vitro cytotoxicity; format: cell-based
Procedure, shortened: (§1)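 Cells grown in DMEM with 10% FBS, penicillin/streptomycin, L-glutamine and 1 mM sodium pyruvate at 37 °C, 5% CO2. Seeded at 3 × 10^3 cells/well for 24 h, then exposed 72 h to test compound at 6.25, 12.5, 25, 50 and 100 μM; 5-FU as positive control. MTT 0.5 mg mL−1 for 3 h at 37 °C; formazan dissolved in DMSO, read at A570. Untreated cells set as 100% viability; IC50 given as mean ±SD, n = 3.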

[2] = test system: Hs68 (human foreskin fibroblast) cells; assay: In vitro cytotoxicity; format: cell-based; conditions: Hs68, read-out: IC50 (concentration necessary for 50% inhibition), Hs68 cells
Procedure, shortened: as §1

Solubility observation = format: physicochemical; conditions: compounds with two nitro groups

Solubility (in words) (Solubility observation)	SMILES	Cytotoxic activity against A549 cells (in words) [1]	other results
	O=[N+]([O-])c1ccc2nc(/C=C/c3cccc(Cl)c3)c(/C=C/c3cccc(Cl)c3)nc2c1 [Compound 5g, 2,3-Bis[(E)-3-chlorostyryl]-6-nitroquinoxaline]	exhibited cytotoxic activities	
	O=c1[nH]cc(F)c(=O)[nH]1 [5-FU, 5-Fluorouracil]		IC50 [2]: 3.08 ± 0.4 µM
	Brc1ccc2nc(/C=C/c3cccs3)c(/C=C/c3cccs3)nc2c1 [Compound 4b, 6-Bromo-2,3-bis[(E)-2-(thiophen-2-yl)vinyl]quinoxaline]	exhibited cytotoxic activities	
reduced the solubility	O=[N+]([O-])c1cccc(/C=C/c2nc3ccc(Br)cc3nc2/C=C/c2cccc([N+](=O)[O-])c2)c1 [Compound 4f, 6-Bromo-2,3-bis[(E)-3-nitrostyryl]quinoxaline]		
reduced the solubility	O=[N+]([O-])c1ccc(/C=C/c2nc3ccc(Br)cc3nc2/C=C/c2ccc([N+](=O)[O-])cc2)cc1 [Compound 4k, 6-Bromo-2,3-bis[(E)-4-nitrostyryl]quinoxaline]		
	Clc1cccc(/C=C/c2nc3ccc(Br)cc3nc2/C=C/c2cccc(Cl)c2)c1 [Compound 4g, 6-Bromo-2,3-bis[(E)-3-chlorostyryl]quinoxaline]	exhibited cytotoxic activities	
	COc1ccccc1/C=C/c1nc2ccc(Br)cc2nc1/C=C/c1ccccc1OC [Compound 4e, 6-Bromo-2,3-bis[(E)-2-methoxystyryl]quinoxaline]	exhibited cytotoxic activities	
reduced the solubility	O=[N+]([O-])c1ccc(/C=C/c2nc3ccc([N+](=O)[O-])cc3nc2/C=C/c2ccc([N+](=O)[O-])cc2)cc1 [Compound 5k, 6-Nitro-2,3-bis[(E)-4-nitrostyryl]quinoxaline]		
reduced the solubility	O=[N+]([O-])c1cccc(/C=C/c2nc3ccc([N+](=O)[O-])cc3nc2/C=C/c2cccc([N+](=O)[O-])c2)c1 [Compound 5f, 6-Nitro-2,3-bis[(E)-3-nitrostyryl]quinoxaline]		
	COc1ccc(/C=C/c2nc3ccc(Br)cc3nc2/C=C/c2ccc(OC)cc2)cc1 [Compound 4l, 6-Bromo-2,3-bis[(E)-4-methoxystyryl]quinoxaline]	exhibited cytotoxic activities	
	Brc1ccc2nc(/C=C/c3ccco3)c(/C=C/c3ccco3)nc2c1 [Compound 4a, 6-Bromo-2,3-bis[(E)-2-(furan-2-yl)vinyl]quinoxaline]	exhibited cytotoxic activities	
